Results on ten compounds are retold here after ChEMBL document CHEMBL1142889, “Synthesis and anticancer activity of a novel class of flavonoids: 2,4-diarylchromane[4,3-d]-delta(1,9b)-1,2,3-thiadiazolines” (Eur J Med Chem, 2007).

As a reminder, the IC50 is the point on the concentration scale where inhibition reaches its midpoint.

Converted amounts (≈) assume the structure as drawn.

For the first assay, the system named is Bel-7402. In words: Antiproliferative activity against Bel7402 cells after 72 hrs by MTT assay. The class given is functional, cell-based. The conditions noted are these: Homo sapiens, Bel-7402, 72 h. The essentials:
(§1)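 Cells were exposed to compound for 72 h. MTT in RPMI-1640 was then added and incubated for a further 4 h at 37 °C. Three replicate wells were used per point. IC50 for cell-viability inhibition was calculated from three independent experiments.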
On to `CCOC12SN(c3ccc(S(C)(=O)=O)cc3Cl)N=C1c1cc(C)ccc1OC2(OCC)c1ccc(Cl)cc1` (racemic), for which half-maximal inhibition (IC50) was put at 7.3 µg/mL (≈ 12.3 µM).
On to `CCOC12SN(c3ccc(NC(C)=O)cc3Cl)N=C1c1cc(C)ccc1OC2(OCC)c1ccc(Cl)cc1` (racemic), for which the midpoint of inhibition, the IC50, lay at 10.5 µg/mL (≈ 18.3 µM).
On to `CCOC12SN(c3ccc([N+](=O)[O-])cc3Cl)N=C1c1cc(C)ccc1OC2(OCC)c1ccc(Cl)cc1` (racemic), for which the IC50 is 18.6 µg/mL (≈ 33.2 µM).
For `COc1cc(OC)c2c(c1Cl)OC(OC)(c1ccc(Cl)cc1)C1(OC)SN(c3ccc([N+](=O)[O-])cc3Cl)N=C21` (racemic), the half-inhibitory concentration (IC50) is greater than 50 µg/mL.
Compound `CCOC12SN(c3ccc([N+](=O)[O-])cc3Cl)N=C1c1ccccc1OC2(OCC)c1ccc(OC)cc1` (racemic) displayed an IC50 of 8.2 µg/mL (≈ 15.1 µM).
Turning to `CCOC12SN(c3ccc(NC(C)=O)cc3Cl)N=C1c1ccccc1OC2(OCC)c1ccc(Cl)cc1` (racemic), the IC50 turned out to be 21.3 µg/mL (≈ 38.1 µM).
On the same count and under the same terms, the result for `CCOC12SN(c3ccc(S(C)(=O)=O)cc3Cl)N=C1c1ccccc1OC2(OCC)c1ccc(OC)cc1` (racemic) reads 23.5 µg/mL (≈ 40.9 µM); that for `CCOC12SN(c3ccc([N+](=O)[O-])cc3Cl)N=C1c1c(OC)cc(OC)c(Cl)c1OC2(OCC)c1ccc(OC)cc1` (racemic), greater than 50 µg/mL; that for `CCOC12SN(c3ccc([N+](=O)[O-])cc3Cl)N=C1c1c(OC)cc(OC)c(Cl)c1OC2(OCC)c1ccc(C)cc1` (racemic), greater than 50 µg/mL.

Tested on in the next assay: not listed separately
In words: Antiproliferative activity against ECA109 cells after 72 hrs by MTT assay. Type of assay: functional, cell-based. The conditions noted are these: Homo sapiens, ECa-109, 72 h. The gist of the method:
as §1
For orientation: Tetrazolium dyes change colour on reduction, which living cells bring about.
`CCOC12SN(c3ccc(S(C)(=O)=O)cc3Cl)N=C1c1cc(C)ccc1OC2(OCC)c1ccc(Cl)cc1` (racemic) came in with an IC50 of 11.5 µg/mL (≈ 19.4 µM).
In the case of `CCOC12SN(c3ccc(NC(C)=O)cc3Cl)N=C1c1cc(C)ccc1OC2(OCC)c1ccc(Cl)cc1` (racemic), half-maximal inhibition (IC50) required 4.1 µg/mL (≈ 7.16 µM).
On the same count and under the same terms, for `CCOC12SN(c3ccc([N+](=O)[O-])cc3Cl)N=C1c1cc(C)ccc1OC2(OCC)c1ccc(Cl)cc1` (racemic) the value was 14.8 µg/mL (≈ 26.4 µM); for `COc1cc(OC)c2c(c1Cl)OC(OC)(c1ccc(Cl)cc1)C1(OC)SN(c3ccc([N+](=O)[O-])cc3Cl)N=C21` (racemic), 5.7 µg/mL (≈ 9.3 µM).
For the compound `CCOC12SN(c3ccc([N+](=O)[O-])cc3Cl)N=C1c1ccccc1OC2(OCC)c1ccc(OC)cc1` (racemic), the IC50 worked out at 9.6 µg/mL (≈ 17.7 µM).
Same read-out and setting: the result for `CCOC12SN(c3ccc(NC(C)=O)cc3Cl)N=C1c1ccccc1OC2(OCC)c1ccc(Cl)cc1` (racemic) reads 9.6 µg/mL (≈ 17.2 µM); that for `CCOC12SN(c3ccc(S(C)(=O)=O)cc3Cl)N=C1c1ccccc1OC2(OCC)c1ccc(OC)cc1` (racemic), 5.9 µg/mL (≈ 10.3 µM).
For `CCOC12SN(c3ccc([N+](=O)[O-])cc3Cl)N=C1c1c(OC)cc(OC)c(Cl)c1OC2(OCC)c1ccc(OC)cc1` (racemic), the half-maximal inhibitory concentration (IC50) was greater than 50 µg/mL.
Same read-out and setting: for `CCOC12SN(c3ccc([N+](=O)[O-])cc3Cl)N=C1c1c(OC)cc(OC)c(Cl)c1OC2(OCC)c1ccc(C)cc1` (racemic) the value was 7.3 µg/mL (≈ 11.8 µM).

For a further assay, the system named is PC-3. The assay can be described thus: Antiproliferative activity against PC3 cells after 72 hrs by MTT assay. Type of assay: functional, cell-based. The conditions noted are these: Homo sapiens, PC-3, 72 h. The essentials: as §1
Turning to `CCOC12SN(c3ccc(S(C)(=O)=O)cc3Cl)N=C1c1cc(C)ccc1OC2(OCC)c1ccc(Cl)cc1` (racemic), the 50% inhibitory concentration (IC50) was determined as 6 µg/mL (≈ 10.1 µM).
`CCOC12SN(c3ccc(NC(C)=O)cc3Cl)N=C1c1cc(C)ccc1OC2(OCC)c1ccc(Cl)cc1` (racemic) had an IC50 of 2.4 µg/mL (≈ 4.19 µM).
Compound `CCOC12SN(c3ccc([N+](=O)[O-])cc3Cl)N=C1c1cc(C)ccc1OC2(OCC)c1ccc(Cl)cc1` (racemic) came in with an IC50 greater than 50 µg/mL.
Still for that read-out and setting: the result for `COc1cc(OC)c2c(c1Cl)OC(OC)(c1ccc(Cl)cc1)C1(OC)SN(c3ccc([N+](=O)[O-])cc3Cl)N=C21` (racemic) reads 2.9 µg/mL (≈ 4.73 µM); that for `CCOC12SN(c3ccc([N+](=O)[O-])cc3Cl)N=C1c1ccccc1OC2(OCC)c1ccc(OC)cc1` (racemic), 5.7 µg/mL (≈ 10.5 µM).
In turn, `CCOC12SN(c3ccc(NC(C)=O)cc3Cl)N=C1c1ccccc1OC2(OCC)c1ccc(Cl)cc1` (racemic) displayed an IC50 of 4.1 µg/mL (≈ 7.34 µM).
`CCOC12SN(c3ccc(S(C)(=O)=O)cc3Cl)N=C1c1ccccc1OC2(OCC)c1ccc(OC)cc1` (racemic) showed a concentration for half-maximal inhibition (IC50) of 3.5 µg/mL (≈ 6.09 µM).
In turn, `CCOC12SN(c3ccc([N+](=O)[O-])cc3Cl)N=C1c1c(OC)cc(OC)c(Cl)c1OC2(OCC)c1ccc(OC)cc1` (racemic) displayed a concentration for half-maximal inhibition (IC50) of 19.2 µg/mL (≈ 30.2 µM).
Compound `CCOC12SN(c3ccc([N+](=O)[O-])cc3Cl)N=C1c1c(OC)cc(OC)c(Cl)c1OC2(OCC)c1ccc(C)cc1` (racemic) came in with a half-maximal inhibitory concentration (IC50) of 7.3 µg/mL (≈ 11.8 µM).

The next assay has as its system MCF7. The assay can be described thus: Antiproliferative activity against MCF7 cells after 72 hrs by MTT assay. Type of assay: functional, cell-based. The conditions noted are these: Homo sapiens, MCF7, 72 h. The essentials: as §1
For `CCOC12SN(c3ccc(S(C)(=O)=O)cc3Cl)N=C1c1cc(C)ccc1OC2(OCC)c1ccc(Cl)cc1` (racemic), the midpoint of inhibition, the IC50, lay at 2.5 µg/mL (≈ 4.21 µM).
The compound `CCOC12SN(c3ccc(NC(C)=O)cc3Cl)N=C1c1cc(C)ccc1OC2(OCC)c1ccc(Cl)cc1` (racemic) registered an IC50 of 19.8 µg/mL (≈ 34.6 µM).
Turning to `CCOC12SN(c3ccc([N+](=O)[O-])cc3Cl)N=C1c1cc(C)ccc1OC2(OCC)c1ccc(Cl)cc1` (racemic), the IC50 was greater than 25 µg/mL.
Still for that read-out and setting: the result for `COc1cc(OC)c2c(c1Cl)OC(OC)(c1ccc(Cl)cc1)C1(OC)SN(c3ccc([N+](=O)[O-])cc3Cl)N=C21` (racemic) reads 5.5 µg/mL (≈ 8.97 µM); that for `CCOC12SN(c3ccc([N+](=O)[O-])cc3Cl)N=C1c1ccccc1OC2(OCC)c1ccc(OC)cc1` (racemic), 23.3 µg/mL (≈ 43 µM); that for `CCOC12SN(c3ccc(NC(C)=O)cc3Cl)N=C1c1ccccc1OC2(OCC)c1ccc(Cl)cc1` (racemic), 23.3 µg/mL (≈ 41.7 µM).
Compound `CCOC12SN(c3ccc(S(C)(=O)=O)cc3Cl)N=C1c1ccccc1OC2(OCC)c1ccc(OC)cc1` (racemic) showed a 50% inhibitory concentration (IC50) greater than 25 µg/mL.
As to `CCOC12SN(c3ccc([N+](=O)[O-])cc3Cl)N=C1c1c(OC)cc(OC)c(Cl)c1OC2(OCC)c1ccc(OC)cc1` (racemic), the half-maximal inhibitory concentration (IC50) was greater than 25 µg/mL.
Turning to `CCOC12SN(c3ccc([N+](=O)[O-])cc3Cl)N=C1c1c(OC)cc(OC)c(Cl)c1OC2(OCC)c1ccc(C)cc1` (racemic), the IC50 was greater than 25 µg/mL.

Another assay deals with HL-60. The assay can be described thus: Antiproliferative activity against HL60 cells after 72 hrs by MTT assay. Type of assay: functional, cell-based. Conditions: Homo sapiens, HL-60, 72 h. The gist of the method: as §1
`CCOC12SN(c3ccc(S(C)(=O)=O)cc3Cl)N=C1c1cc(C)ccc1OC2(OCC)c1ccc(Cl)cc1` (racemic) displayed a half-maximal inhibitory concentration (IC50) of 6 µg/mL (≈ 10.1 µM).
The compound `CCOC12SN(c3ccc(NC(C)=O)cc3Cl)N=C1c1cc(C)ccc1OC2(OCC)c1ccc(Cl)cc1` (racemic) yielded an IC50 of 1.3 µg/mL (≈ 2.27 µM).
In turn, `CCOC12SN(c3ccc([N+](=O)[O-])cc3Cl)N=C1c1cc(C)ccc1OC2(OCC)c1ccc(Cl)cc1` (racemic) had an IC50 greater than 25 µg/mL.
`COc1cc(OC)c2c(c1Cl)OC(OC)(c1ccc(Cl)cc1)C1(OC)SN(c3ccc([N+](=O)[O-])cc3Cl)N=C21` (racemic) returned an IC50 of 3.2 µg/mL (≈ 5.22 µM).
In turn, `CCOC12SN(c3ccc([N+](=O)[O-])cc3Cl)N=C1c1ccccc1OC2(OCC)c1ccc(OC)cc1` (racemic) returned a half-inhibitory concentration (IC50) of 3.3 µg/mL (≈ 6.09 µM).
In turn, `CCOC12SN(c3ccc(NC(C)=O)cc3Cl)N=C1c1ccccc1OC2(OCC)c1ccc(Cl)cc1` (racemic) returned an IC50 of 2.2 µg/mL (≈ 3.94 µM).
For the compound `CCOC12SN(c3ccc(S(C)(=O)=O)cc3Cl)N=C1c1ccccc1OC2(OCC)c1ccc(OC)cc1` (racemic), the 50% inhibitory concentration (IC50) worked out at 1.8 µg/mL (≈ 3.13 µM).
With `CCOC12SN(c3ccc([N+](=O)[O-])cc3Cl)N=C1c1c(OC)cc(OC)c(Cl)c1OC2(OCC)c1ccc(OC)cc1` (racemic), inhibition was half-maximal at 23.2 µg/mL (≈ 36.4 µM) (IC50).
On to `CCOC12SN(c3ccc([N+](=O)[O-])cc3Cl)N=C1c1c(OC)cc(OC)c(Cl)c1OC2(OCC)c1ccc(C)cc1` (racemic), for which half-maximal inhibition (IC50) required 16.8 µg/mL (≈ 27.1 µM).

Another assay concerns A549. In words: Antiproliferative activity against A549 cells after 72 hrs by MTT assay. The conditions noted are these: Homo sapiens, A549, 72 h. The class given is functional, cell-based. The essentials: as §1
Consider `CCOC12SN(c3ccc(S(C)(=O)=O)cc3Cl)N=C1c1cc(C)ccc1OC2(OCC)c1ccc(Cl)cc1` (racemic), for which the IC50 came to 10.3 µg/mL (≈ 17.4 µM).
`CCOC12SN(c3ccc(NC(C)=O)cc3Cl)N=C1c1cc(C)ccc1OC2(OCC)c1ccc(Cl)cc1` (racemic): inhibition was half-maximal at 2.5 µg/mL (≈ 4.37 µM) (IC50).
As to `CCOC12SN(c3ccc([N+](=O)[O-])cc3Cl)N=C1c1cc(C)ccc1OC2(OCC)c1ccc(Cl)cc1` (racemic), the concentration for half-maximal inhibition (IC50) stood at 7.8 µg/mL (≈ 13.9 µM).
Still for that read-out and setting: the result for `COc1cc(OC)c2c(c1Cl)OC(OC)(c1ccc(Cl)cc1)C1(OC)SN(c3ccc([N+](=O)[O-])cc3Cl)N=C21` (racemic) reads 5.4 µg/mL (≈ 8.81 µM); that for `CCOC12SN(c3ccc([N+](=O)[O-])cc3Cl)N=C1c1ccccc1OC2(OCC)c1ccc(OC)cc1` (racemic), 5.1 µg/mL (≈ 9.41 µM); that for `CCOC12SN(c3ccc(NC(C)=O)cc3Cl)N=C1c1ccccc1OC2(OCC)c1ccc(Cl)cc1` (racemic), 4.2 µg/mL (≈ 7.52 µM).
On the same count and under the same terms, for `CCOC12SN(c3ccc(S(C)(=O)=O)cc3Cl)N=C1c1ccccc1OC2(OCC)c1ccc(OC)cc1` (racemic) the value was 3.3 µg/mL (≈ 5.74 µM); for `CCOC12SN(c3ccc([N+](=O)[O-])cc3Cl)N=C1c1c(OC)cc(OC)c(Cl)c1OC2(OCC)c1ccc(OC)cc1` (racemic), 17.7 µg/mL (≈ 27.8 µM).
The compound `CCOC12SN(c3ccc([N+](=O)[O-])cc3Cl)N=C1c1c(OC)cc(OC)c(Cl)c1OC2(OCC)c1ccc(C)cc1` (racemic) gave a concentration for half-maximal inhibition (IC50) greater than 50 µg/mL.

A further assay deals with CCRF S-180. The assay can be described thus: Antitumor activity against S180 cells inoculated in ICR mouse assessed as inhibition at 50 mg/kg, ip after 8 days relative to control. Details: scale not given: the % may be the effect or the level left. The conditions noted are these: route intraperitoneal.
With `O=P1(N(CCCl)CCCl)NCCCO1` (stereo not given) [CYCLOPHOSPHAMIDE ANHYDROUS], the Activity is 45.4%.
